“Also recorded” adds a separate entry of the source. One block for each compound: values may come before it.
What was measured:
Assay type in all cases: in vivo, human
[1] = Alisertib plasma PK in patients; settings: for AUC / Cmax / Tmax: human, plasma, oral; for AUC: Geometric mean AUCτ (CV); for Cmax: Geometric mean Cmax (CV)
How it was run: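 Patients with relapsed/refractory aggressive B-cell NHL took oral test compound twice daily on days 1–7 of 21-day cycles, at 30 to 50 mg b.i.d. Cohorts received it with rituximab 375 mg/m2 i.v. on day 1, with or without vincristine 1.4 mg/m2 (max 2 mg) i.v. on days 1 and 8. Blood was drawn at prespecified times after the morning dose on cycle 1 days 1 and 7. Cmax, tmax and AUCτ were derived by noncompartmental analysis.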

[2] = test system: relapsed/refractory aggressive B-cell lymphoma; experiment: Antitumor activity, investigator-assessed response
[3] = test system: non-GCB DLBCL; experiment: Best response by cell of origin; settings: non-GCB-derived disease, 20 patients (MR + MRV)
[4] = test system: GCB DLBCL; experiment: Best response by cell of origin; settings: MR + MRV; P = 0.058 vs non-GCB, two-sided Fisher exact test
[5] = Vincristine plasma PK in presence; settings: for AUC / AUC(0-inf) / clearance / Cmax / half-life: human, plasma, intravenous; for AUC: Geometric mean AUCτ (CV); for AUC(0-inf): Geometric mean AUC∞ (CV); for clearance: Geometric mean CL (CV); for Cmax: Geometric mean Cmax (CV); for half-life: Mean t1/2z (st. dev)
[6] = 30 mg, MRV, alisertib 30 mg b.i.d., C1D1, n=4
[7] = 30 mg, MRV, alisertib 30 mg b.i.d., C1D7, n=4
[8] = 40 mg, MRV, alisertib 40 mg b.i.d., C1D7, n=20
[9] = 50 mg, MR, alisertib 50 mg b.i.d., C1D7, n=12
[10] = 50 mg, MRV, alisertib 50 mg b.i.d., C1D1, n=3
[11] = 50 mg, MRV, alisertib 50 mg b.i.d., C1D7, n=2
[12] = 30 mg, alisertib 30 mg b.i.d. cohort, C1D1 (alisertib present), n=4
[13] = 30 mg, alisertib 30 mg b.i.d. cohort, C2D1 (alisertib absent), n=3
[14] = 30 mg, alisertib 30 mg b.i.d. cohort, C2D1 (alisertib absent), n=4
[15] = 40 mg, alisertib 40 mg b.i.d. cohort, C2D1 (alisertib absent), n=17
[16] = 40 mg, alisertib 40 mg b.i.d. cohort, C1D1 (alisertib present), n=22
[17] = 40 mg, alisertib 40 mg b.i.d. cohort, C2D1 (alisertib absent), n=16
[18] = 40 mg, alisertib 40 mg b.i.d. cohort, C1D1 (alisertib present), n=25
[19] = 50 mg, alisertib 50 mg b.i.d. cohort, C1D1 (alisertib present), n=3
[20] = 50 mg, alisertib 50 mg b.i.d. cohort, C2D1 (alisertib absent), n=2

- AUC [1, 6]: 5.22 µM·h
- AUC [1, 7]: 11.8 µM·h
- Cmax [1, 6]: 841 nM
- Cmax [1, 7]: 1660 nM
- Tmax ([1]; 30 mg, Median Tmax (range), MRV, alisertib 30 mg b.i.d., C1D1, n=4): 3.5 h
- Tmax ([1]; 30 mg, Median Tmax (range), MRV, alisertib 30 mg b.i.d., C1D7, n=4): 3.1 h
- AUC ([1]; 40 mg, MRV, alisertib 40 mg b.i.d., C1D1, n=22): 7.44 µM·h
- AUC [1, 8]: 14.9 µM·h
- Cmax ([1]; 40 mg, MRV, alisertib 40 mg b.i.d., C1D1, n=25): 1090 nM
- Cmax [1, 8]: 1950 nM
- Tmax ([1]; 40 mg, Median Tmax (range), MRV, alisertib 40 mg b.i.d., C1D1, n=25): 3 h
- Tmax ([1]; 40 mg, Median Tmax (range), MRV, alisertib 40 mg b.i.d., C1D7, n=20): 3.1 h
- AUC ([1]; 50 mg, MR, alisertib 50 mg b.i.d., C1D1, n=12): 8.61 µM·h
- AUC [1, 9]: 18.7 µM·h
- AUC [1, 10]: 11.2 µM·h
- AUC [1, 11]: 31.8 µM·h
- Cmax ([1]; 50 mg, MR, alisertib 50 mg b.i.d., C1D1, n=13): 1400 nM
- Cmax [1, 9]: 2590 nM
- Cmax [1, 10]: 1670 nM
- Cmax [1, 11]: 3500 nM
- Tmax ([1]; 50 mg, Median Tmax (range), MR, alisertib 50 mg b.i.d., C1D1, n=13): 3 h
- Tmax ([1]; 50 mg, Median Tmax (range), MR, alisertib 50 mg b.i.d., C1D7, n=12): 2 h
- Tmax ([1]; 50 mg, Median Tmax (range), MRV, alisertib 50 mg b.i.d., C1D1, n=3): 6.1 h
- Tmax ([1]; 50 mg, Median Tmax (range), MRV, alisertib 50 mg b.i.d., C1D7, n=2): 2.5 h
- Tmax ([1]; tmax after dose, with both MR and MRV): ~3 h
- Increase of alisertib exposures with dose ([1]; over the range of 30 to 50 mg b.i.d.): approximately dose-proportional
Compound: COc1cc(Nc2ncc3c(n2)-c2ccc(Cl)cc2C(c2c(F)cccc2OC)=NC3)ccc1C(=O)O [alisertib]
- ORR (CR + PR) ([2]; 37 response-evaluable patients (MR + MRV), n = 14): 38%
- CR ([2]; Total MR + MRV, N=37): 7 (19) n (%)
- ORR (CR + PR) ([2]; Total MR + MRV, N=37): 14 (38) n (%)
- PD ([2]; Total MR + MRV, N=37): 11 (30) n (%)
- PR ([2]; Total MR + MRV, N=37): 7 (19) n (%)
- Complete responses (CR) ([2]; all patients (MR + MRV)): Seven
- Median PFS ([2]; all patients (MR + MRV)): 5.1 months
- Partial responses (PRs) ([2]; all patients (MR + MRV)): 7 patients
- Median DOR ([2]; patients with a best response of CR, range 9.0–35.7): 14.3 months
- Median PFS ([2]; patients with a best response of CR, range 10.1–36.9): 16.4 months
- Median DOR ([2]; responding patients (MR + MRV)): 10.2 months
- Patients achieving first response by the end of cycle 2 ([2]; responding patients (MR + MRV)): 57%
- PR as best response ([3]; 3 patients): 15%
- CR as best response ([3]; 6 patients): 30%
- Objective response in GCB-derived disease [4]: None of the 7 response-evaluable patients; also recorded: no patients with GCB-derived disease (9/29) achieved an objective response

- Geometric mean ratio of vincristine AUC∞, presence vs absence of alisertib ([5]; MRV RP2D (alisertib 40 mg b.i.d.), 90% CI 82–115, n = 22): 97%
- AUC [5, 12]: 69.2 ng·h/mL
- AUC ([5]; 30 mg, alisertib 30 mg b.i.d. cohort, C2D1 (alisertib absent), n=2): 60.8 ng·h/mL
- AUC(0-inf) [5, 12]: 77 ng·h/mL
- AUC(0-inf) [5, 13]: 69 ng·h/mL
- clearance [5, 12]: 432 mL/min
- clearance [5, 14]: 483 mL/min
- Cmax [5, 14]: 98.2 ng/mL
- half-life [5, 12]: 20.2 h
- half-life [5, 13]: 19.9 h
- AUC ([5]; 40 mg, alisertib 40 mg b.i.d. cohort, C1D1 (alisertib present), n=24): 60.1 ng·h/mL
- AUC [5, 15]: 67.8 ng·h/mL
- AUC(0-inf) [5, 16]: 78 ng·h/mL
- AUC(0-inf) [5, 17]: 77 ng·h/mL
- clearance [5, 18]: 427 mL/min
- clearance [5, 15]: 432 mL/min
- Cmax [5, 18]: 82.9 ng/mL
- Cmax [5, 15]: 87.3 ng/mL
- half-life [5, 16]: 20 h
- half-life [5, 17]: 20.2 h
- AUC [5, 19]: 98 ng·h/mL
- AUC [5, 20]: 68.4 ng·h/mL
- AUC(0-inf) [5, 19]: 111 ng·h/mL
- clearance [5, 19]: 300 mL/min
- Cmax [5, 19]: 149 ng/mL
- Cmax [5, 20]: 120 ng/mL
- half-life [5, 19]: 25.6 h
- Cmax ([5]; vincristine 1.4 mg/m^2 + rituximab, alisertib 30 mg b.i.d. cohort, C1D1 (alisertib present), n=4): 120 ng/mL
Compound: CC[C@]1(O)C[C@H]2CN(CCc3c([nH]c4ccccc34)[C@@](C(=O)OC)(c3cc4c(cc3OC)N(C=O)[C@H]3[C@@](O)(C(=O)OC)[C@H](OC(C)=O)[C@]5(CC)C=CCN6CC[C@]43[C@@H]65)C2)C1 [vincristine]
